Series [1] relates to WSU-HN13. The experiment in a line: Potency index, ratio of cisplatin IC50 to test compound IC50 for human HN13 cells. Format: functional.
For series [2], the system named is Bacteria. Kind of series: Induction of bacterial pGEM-T easy DNA intercalation assessed as topoisomerase 1-mediated conversion of relaxed plasmid DNA to negatively supercoiled DNA at 10 nM after 30 mins by agarose-gel electrophoresis method. An outline of the steps: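 Relaxed pGEM-T Easy plasmid was made by Topo I treatment of supercoiled plasmid. Stopped with SDS/proteinase K (30 min, 50 °C). Run on 1% agarose in TBE, ethidium bromide stain; relaxed-to-supercoiled conversion scored.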

Series [3] can be described thus: Selectivity index, ratio of IC50 for human 184B5 cells to IC50 for human HN6 cells. As to conditions: 184B5 cells versus HN6 cells, read-out: Ratio IC50. Format: toxicity.
Series [4] can be described thus: Selectivity index, ratio of IC50 for human 184B5 cells to IC50 for human HeLa cells. In kind it is toxicity. The conditions noted are these: 184B5 cells versus HeLa cells, read-out: Ratio IC50.
A short description of series [5]: Potency index, ratio of cisplatin IC50 to test compound IC50 for human HN6 cells. Format: functional.
The nature of series [6]: Selectivity index, ratio of IC50 for human 184B5 cells to IC50 for human HN13 cells. As to conditions: 184B5 cells versus HN13 cells, read-out: Ratio IC50. In kind it is toxicity.
Series [7] has as its system WSU-HN13. Kind of series: Cytotoxicity against human HN13 cells assessed as decrease in cell viability after 24 hrs by MTT assay. Format: functional, cell-based. The conditions noted are these: WSU-HN13, 24 h. An outline of the steps: (§1)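 Cells seeded at 1×10^4 per well in complete medium with 10% FBS and antibiotics, 37 °C, 5% CO2. Washed with serum-free medium, then exposed to compounds for 24 h. MTT (5 mg/mL) added for a further 4 h, formazan dissolved in DMSO, absorbance read at 490 nm. Triplicates; IC50 obtained by non-linear regression of dose-response curves.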
Background: Formazan colour is commonly taken as a measure of viable cells.

The test system of series [8] is HeLa. Kind of series: Cytotoxicity against human HeLa cells assessed as decrease in cell viability after 24 hrs by MTT assay. In kind it is functional, cell-based. An outline of the steps: as §1
For series [9], the species on record is Bos taurus. The experiment in a line: Induction of calf thymus B DNA intercalation assessed as drug binding constant at DNA melting temperature at 31 uM by UV-vis spectrophotometric method. An outline of the steps: (§2)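 ct-DNA (31 μM in base pair) mixed with 31 μM compound, taken as saturating, in PBS. Absorbance at 260 nm monitored while heating 308 to 388 K at 1 K/min with a Peltier unit, giving melting curves. Binding constants estimated from the melting data.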

The species entered for series [10] is Bos taurus. The experiment in a line: Induction of calf thymus B DNA intercalation at 36 uM by CD spectra method. An outline of the steps: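 CD titration at 25 °C in quartz cells: fixed ct-DNA (12.6 μM in base pair) with compound added from a 4.26 mM DMSO stock, final 0 to about 35 μM. Each spectrum is an average of 5 runs with 5 min equilibration before each scan, corrected for dilution, cell and solvent.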

Series [11] is described as follows: Cytotoxicity against human HN6 cells assessed as decrease in cell viability after 24 hrs by MTT assay. In kind it is functional, cell-based. As to conditions: HN-6, 24 h. An outline of the steps:
as §1

Series [12] deals with 184B5. Kind of series: Cytotoxicity against human 184B5 cells assessed as decrease in cell viability after 24 hrs by MTT assay. In kind it is cell-based. The conditions noted are these: 184B5, 24 h. Summed up:
as §1

The species named for series [13] is Bos taurus. The experiment in a line: Induction of calf thymus B DNA intercalation assessed as DNA melting temperature at 31 uM by UV-vis spectrophotometric method (reference value: 354K). Summed up:
as §2

Two compounds from ChEMBL document CHEMBL4138224, “DNA intercalators based on (1,10-phenanthrolin-2-yl)isoxazolidin-5-yl core with better growth inhibition and selectivity than cisplatin upon head and neck squamous cells carcinoma” (Eur J Med Chem, 2018) can be followed below.

pIC50: −log10 of the molar value. Active and inactive are the calls of the source. The calls are words filed in the database; no cut-off is given here.

In general, pIC50 refers to the negative decadic logarithm of the IC50, by convention in mol/L. Take `COc1ccccc1CN1O[C@H](CO)C[C@@H]1c1ccc2ccc3cccnc3c2n1` (relative stereo): the “Ratio IC50” value is reported as 9.2 in [1] and 3.4 in [5]. For the same compound, the outcome in [2] and in [10] was Active. Further, the selectivity ratio in series [3] was 51.4; in series [4], 24.3; in series [6], 72. The pIC50 is 5.35 in series [7], 4.88 in [8], 5.20 in series [11] and 3.49 in series [12]. For the same compound, in series [9], the K is 4.53 ×10⁴ /M. In addition, the Tm in series [13] turned out to be 84.9 °C.

Consider `COc1ccccc1CN1O[C@@H](CO)C[C@@H]1c1ccc2ccc3cccnc3c2n1` (relative stereo), for which the result in series [2] and in [10] was Active. In addition, the pIC50 in series [7] was 4.60; in series [8] it was 4.40; in series [11], 4.61; in series [12], 3.42. The K in series [9] is 9.26 ×10³ /M. Besides, the Tm in series [13] was found to be 81.9 °C.
